Published values collected from several papers.
Compare with care: the assays were run in different laboratories.
Target: Serine/threonine-protein kinase 3 (STK3, Homo sapiens, UniProt Q13188)
Sequence (Q13188 1-491, as in one of the studies): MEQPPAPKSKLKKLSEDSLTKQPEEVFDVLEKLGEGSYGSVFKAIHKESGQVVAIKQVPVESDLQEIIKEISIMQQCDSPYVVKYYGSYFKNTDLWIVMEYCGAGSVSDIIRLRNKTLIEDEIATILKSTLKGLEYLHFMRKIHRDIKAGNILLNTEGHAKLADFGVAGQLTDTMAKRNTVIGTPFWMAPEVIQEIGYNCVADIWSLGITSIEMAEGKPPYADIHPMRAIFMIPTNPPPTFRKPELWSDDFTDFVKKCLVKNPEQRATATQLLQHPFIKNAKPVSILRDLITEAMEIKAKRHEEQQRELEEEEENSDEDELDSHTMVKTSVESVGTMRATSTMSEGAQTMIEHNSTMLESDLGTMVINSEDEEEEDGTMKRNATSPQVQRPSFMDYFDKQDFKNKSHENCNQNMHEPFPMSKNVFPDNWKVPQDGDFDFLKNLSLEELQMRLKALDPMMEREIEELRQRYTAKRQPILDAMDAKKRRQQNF

CC(C)S(=O)(=O)c1ccc2nccc(Nc3ccc4sc(C5CCCC5)nc4c3)c2c1
activity vs control (enzyme activity, inhibitor; 1 µM): 103%

CCCCC(=O)Nc1ccc(-c2ccc3ncn(CCC)c(=O)c3c2)cn1
remaining binding (binding, competition with immobilised ligand; 0.5 µM): 73%

CN1CCN(C(=O)c2ccc(NC(=O)Nc3ccc(N(C)c4ccnc(Nc5ccc(CS(C)(=O)=O)cc5)n4)cc3)cc2)CC1
remaining binding (binding; 1 µM): 16%

CC#CC(=O)N1CCC[C@H]1c1nc(-c2ccc(C(=O)Nc3ccccn3)cc2)c2c(N)nccn12
inhibition (enzyme activity, inhibitor; 1 µM): 19%

Cc1ccc(NC(=O)c2ccnc(C(F)(F)F)c2)cc1-c1cc(OCCO)nc(N2CCOCC2)c1
remaining binding (binding; 1 µM): 79%

CO[C@@H]1[C@H](N(C)C(=O)c2ccccc2)C[C@H]2O[C@]1(C)n1c3ccccc3c3c4c(c5c6ccccc6n2c5c31)C(=O)NC4
inhibition (enzyme activity, inhibitor; 1 µM): 100%

C#Cc1cc(-c2cc(Nc3nc(N[C@@H](C)c4ccc(F)cn4)ncc3Cl)n[nH]2)ccc1C=O
inhibition (enzyme activity, inhibitor; 0.2 µM): 29.9%

COc1ccc2oc(-c3ccc4nc(N)oc4c3)c/c(=N\c3ccccc3NC(=O)CCN)c2c1
remaining binding (binding; 1 µM): 79%

Cc1cc(O)c(-c2ccc([C@@H](C)CN(C)C)cc2)c2c1[nH]c(=O)c1sccc12
inhibition (enzyme activity, inhibitor; 0.1 µM): 9.39%
